Results from ChEMBL document CHEMBL2040751, “Discovery of PF-04449913, a Potent and Orally Bioavailable Inhibitor of Smoothened” (ACS Med Chem Lett, 2012).
≈ marks a conversion by molar mass, not a printed value.

Key:
[1] = Chemical solubility of the compound in PBS at pH 6.5; format: physicochemical
[2] = Chemical solubility of the compound in SGN at pH 1.2; format: physicochemical
[3] = Aqueous solubility of the compound; format: physicochemical; conditions: buffer
[4] = biological target: Protein smoothened (Mus musculus) (UniProt P56726); assay: Potency ratio, ratio of IC50 for compound to IC50 for compound 1 in mouse C3H10T1/2 cells by SMO/SHH transient transcriptional activation based Gli-luciferase reporter assay; format: cell-based; conditions: C3H 10T1/2
Sequence of Protein smoothened (Mus musculus) (P56726 whole entry): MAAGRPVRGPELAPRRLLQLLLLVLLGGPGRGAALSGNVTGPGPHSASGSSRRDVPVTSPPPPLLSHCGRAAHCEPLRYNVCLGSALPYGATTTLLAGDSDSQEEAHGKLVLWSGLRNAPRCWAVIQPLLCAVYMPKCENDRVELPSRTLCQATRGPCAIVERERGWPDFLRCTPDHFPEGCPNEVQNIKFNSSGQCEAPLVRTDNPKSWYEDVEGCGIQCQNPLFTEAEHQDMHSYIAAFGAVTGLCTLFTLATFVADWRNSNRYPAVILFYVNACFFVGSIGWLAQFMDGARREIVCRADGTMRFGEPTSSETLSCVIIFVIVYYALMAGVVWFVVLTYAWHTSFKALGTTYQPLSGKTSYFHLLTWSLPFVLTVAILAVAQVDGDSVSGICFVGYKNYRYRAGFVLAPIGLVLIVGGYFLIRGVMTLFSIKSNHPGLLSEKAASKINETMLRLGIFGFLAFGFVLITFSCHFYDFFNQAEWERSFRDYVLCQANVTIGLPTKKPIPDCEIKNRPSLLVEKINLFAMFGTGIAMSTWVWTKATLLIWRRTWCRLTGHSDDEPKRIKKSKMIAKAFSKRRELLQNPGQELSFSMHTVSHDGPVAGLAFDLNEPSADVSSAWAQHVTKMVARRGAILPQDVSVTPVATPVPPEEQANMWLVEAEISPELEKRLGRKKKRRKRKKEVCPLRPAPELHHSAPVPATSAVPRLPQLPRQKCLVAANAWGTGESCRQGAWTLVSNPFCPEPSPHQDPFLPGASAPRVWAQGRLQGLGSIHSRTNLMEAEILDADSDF

[5] = biological target: Protein smoothened (Mus musculus, UniProt P56726); assay: Inhibition of Smo in mouse C3H10T1/2 cells using human recombinant SHH assessed as effect on SMO/SHH transient transcriptional activation after 20 hrs by Gli-luciferase reporter assay; format: cell-based, C3H 10T1/2
Sequence of Protein smoothened (P56726 whole entry): as above

[6] = Percentage unbound in human plasma; format: ADME, cell-free
[7] = Percentage unbound in dog plasma; format: ADME, cell-free, Canis lupus familiaris
[8] = Percentage unbound in rat plasma; format: ADME, cell-free
[9] = Free intrinsic clearance in human microsomes; format: ADME, Microsome
[10] = Plasma clearance in rat at 2 mg/kg, iv dosed in 20% PEG400/80% H2O; format: ADME, organism-based; set-up: dose 2 mg/kg, route intravenous
Summary of the method: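 Single IV dose of 2 mg/kg formulated in 20% PEG400/80% H2O. Plasma clearance was determined.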

[11] = Apparent permeability of the compound across basolateral to apical side in human Caco2 cells; format: ADME, cell-based; conditions: Caco-2
[12] = Fraction unbound in dog liver microsomes; format: ADME, Canis lupus familiaris, Microsome
[13] = biological target: Cytochrome P450 3A4 (Homo sapiens, UniProt P08684); assay: Inhibition of CYP3A4; format: ADME
Sequence of Cytochrome P450 3A4 (P08684 whole entry): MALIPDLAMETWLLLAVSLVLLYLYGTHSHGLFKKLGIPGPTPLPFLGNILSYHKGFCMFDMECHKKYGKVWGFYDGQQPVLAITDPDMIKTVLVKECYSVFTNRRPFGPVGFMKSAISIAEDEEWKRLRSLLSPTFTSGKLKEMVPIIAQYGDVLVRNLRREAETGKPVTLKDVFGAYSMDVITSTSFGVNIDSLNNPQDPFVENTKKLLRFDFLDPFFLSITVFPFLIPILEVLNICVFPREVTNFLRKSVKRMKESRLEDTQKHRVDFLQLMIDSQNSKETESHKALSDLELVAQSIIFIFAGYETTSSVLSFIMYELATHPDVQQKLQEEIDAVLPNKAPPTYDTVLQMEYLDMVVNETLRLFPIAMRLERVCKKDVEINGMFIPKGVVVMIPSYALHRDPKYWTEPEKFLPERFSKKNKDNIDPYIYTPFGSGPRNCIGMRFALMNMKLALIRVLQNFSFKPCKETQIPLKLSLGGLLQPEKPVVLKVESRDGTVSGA

[14] = system: Salmonella typhimurium; assay: Induction of genotoxicity in Salmonella typhimurium by Ames test; format: toxicity, organism-based; conditions: salmonella enterica subsp. enterica serovar typhimurium
[15] = Half life in dog at 0.5 mg/kg, iv and 3 mg/kg, po; format: ADME, organism-based, Canis lupus familiaris; conditions: in vivo
Summary of the method: (§1)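 In dogs, the IV dose was 0.5 mg/kg in solution in 10% EtOH/20% PEG400/70% PBS. The oral dose was 3 mg/kg in methylcellulose in water.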

[16] = Fraction unbound in rat liver microsomes; format: ADME, Microsome
[17] = Induction of genotoxicity in micronucleus by micronucleus test
[18] = biological target: Cytochrome P450 2D6 (Homo sapiens, UniProt P10635); assay: Inhibition of CYP2D6; format: ADME
Sequence of Cytochrome P450 2D6 (P10635 whole entry): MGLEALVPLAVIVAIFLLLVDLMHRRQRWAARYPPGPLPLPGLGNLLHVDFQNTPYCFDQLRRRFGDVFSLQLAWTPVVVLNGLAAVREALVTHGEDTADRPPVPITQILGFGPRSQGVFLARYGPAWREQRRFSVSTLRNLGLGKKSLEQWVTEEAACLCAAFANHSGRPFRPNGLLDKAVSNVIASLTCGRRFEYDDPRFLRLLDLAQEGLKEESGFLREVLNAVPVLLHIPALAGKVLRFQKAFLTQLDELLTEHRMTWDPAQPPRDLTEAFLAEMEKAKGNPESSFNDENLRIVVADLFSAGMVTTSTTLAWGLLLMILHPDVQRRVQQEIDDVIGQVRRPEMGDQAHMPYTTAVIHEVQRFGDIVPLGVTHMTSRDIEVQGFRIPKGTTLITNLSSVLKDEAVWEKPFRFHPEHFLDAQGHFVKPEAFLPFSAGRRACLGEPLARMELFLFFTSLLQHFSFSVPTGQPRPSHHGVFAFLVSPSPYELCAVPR

[19] = Lipophilicity, log D of the compound; format: physicochemical; conditions: octanol/water
[20] = Apparent permeability of the compound across apical to basolateral side in human Caco2 cells; format: ADME, cell-based; conditions: Caco-2
[21] = Oral bioavailability in rat at 1 mg/kg; format: ADME, organism-based; conditions: in vivo
Summary of the method: (§2)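 Rats received 1 mg/kg IV as a solution in 10% EtOH/20% PEG400/70% PBS. A separate group received 1 mg/kg orally in methylcellulose in water.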

[22] = Clearance in dog at 0.5 mg/kg, iv and 3 mg/kg, po; format: ADME, organism-based, Canis lupus familiaris; conditions: in vivo; summary of the method: as §1
[23] = Half life in rat at 1 mg/kg, iv and 1 mg/kg, po; format: ADME, organism-based; conditions: in vivo; summary of the method: as §2
[24] = Fraction unbound in human liver microsomes; format: ADME, Microsome
[25] = biological target: Cytochrome P450 2C19 (Homo sapiens, UniProt P33261); assay: Inhibition of CYP2C19; format: ADME
Sequence of Cytochrome P450 2C19 (P33261 whole entry): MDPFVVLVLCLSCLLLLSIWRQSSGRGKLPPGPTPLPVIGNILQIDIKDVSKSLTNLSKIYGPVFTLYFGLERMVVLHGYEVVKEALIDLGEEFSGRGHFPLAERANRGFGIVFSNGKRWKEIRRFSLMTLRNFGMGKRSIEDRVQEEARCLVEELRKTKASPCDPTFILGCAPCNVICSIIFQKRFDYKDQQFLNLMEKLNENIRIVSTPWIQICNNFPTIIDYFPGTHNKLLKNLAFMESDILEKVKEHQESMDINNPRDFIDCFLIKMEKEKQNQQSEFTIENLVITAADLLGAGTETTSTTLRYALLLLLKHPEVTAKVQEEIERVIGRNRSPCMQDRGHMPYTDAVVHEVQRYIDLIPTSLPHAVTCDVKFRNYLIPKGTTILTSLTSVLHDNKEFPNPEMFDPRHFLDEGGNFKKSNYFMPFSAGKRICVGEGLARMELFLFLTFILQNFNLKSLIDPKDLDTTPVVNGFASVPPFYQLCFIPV

[26] = Clearance in rat at 1 mg/kg, iv and 1 mg/kg, po; format: ADME, organism-based; conditions: in vivo; summary of the method: as §2
[27] = Intrinsic clearance in rat microsomes; format: ADME, Microsome
[28] = Intrinsic clearance in human microsomes; format: ADME, Microsome
[29] = Volume of distribution at steady state in rat at 1 mg/kg, iv and 1 mg/kg, po; format: ADME, organism-based; conditions: in vivo, read-out: Vdss; summary of the method: as §2
[30] = biological target: T1, Cytochrome P450 2C8 (Homo sapiens, UniProt P10632); assay: Inhibition of CYP2C8; format: ADME
T1 sequence (P10632 whole entry): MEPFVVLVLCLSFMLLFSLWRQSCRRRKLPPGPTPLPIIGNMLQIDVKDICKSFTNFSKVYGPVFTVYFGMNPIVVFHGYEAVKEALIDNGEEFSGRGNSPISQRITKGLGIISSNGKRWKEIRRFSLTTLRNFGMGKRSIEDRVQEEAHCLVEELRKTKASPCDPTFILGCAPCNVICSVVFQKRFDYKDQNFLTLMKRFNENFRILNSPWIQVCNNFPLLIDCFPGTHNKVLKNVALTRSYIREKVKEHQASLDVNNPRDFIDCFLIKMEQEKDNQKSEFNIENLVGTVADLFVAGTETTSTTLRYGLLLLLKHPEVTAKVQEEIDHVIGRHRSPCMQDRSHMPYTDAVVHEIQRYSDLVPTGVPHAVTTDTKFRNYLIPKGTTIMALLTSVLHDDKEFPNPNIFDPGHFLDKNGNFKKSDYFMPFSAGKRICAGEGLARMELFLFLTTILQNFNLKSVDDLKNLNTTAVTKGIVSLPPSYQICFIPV

[31] = biological target: T2, Cytochrome P450 1A2 (Homo sapiens, UniProt P05177); assay: Inhibition of CYP1A2; format: ADME
T2 sequence (P05177 whole entry): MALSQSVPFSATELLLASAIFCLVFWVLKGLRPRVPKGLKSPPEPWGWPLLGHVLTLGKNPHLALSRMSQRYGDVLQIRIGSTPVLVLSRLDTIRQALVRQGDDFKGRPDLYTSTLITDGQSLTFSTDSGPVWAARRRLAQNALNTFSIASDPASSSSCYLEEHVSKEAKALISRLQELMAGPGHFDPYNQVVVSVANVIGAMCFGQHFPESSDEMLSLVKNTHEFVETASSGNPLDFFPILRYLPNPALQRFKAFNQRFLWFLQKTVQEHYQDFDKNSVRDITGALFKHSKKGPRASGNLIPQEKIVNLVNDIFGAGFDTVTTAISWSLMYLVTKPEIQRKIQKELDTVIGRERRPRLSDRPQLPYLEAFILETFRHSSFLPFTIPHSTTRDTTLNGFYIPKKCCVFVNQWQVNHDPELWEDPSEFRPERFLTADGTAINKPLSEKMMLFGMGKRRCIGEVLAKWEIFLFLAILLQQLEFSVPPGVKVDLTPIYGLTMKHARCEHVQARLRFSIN

[32] = Oral bioavailability in dog at 3 mg/kg; format: ADME, organism-based, Canis lupus familiaris; conditions: in vivo; summary of the method: as §1
[33] = Volume of distribution at steady state in dog at 0.5 mg/kg, iv and 3 mg/kg, po; format: ADME, organism-based, Canis lupus familiaris; conditions: in vivo, read-out: Vdss; summary of the method: as §1
[34] = Intrinsic clearance in dog microsomes; format: ADME, Canis lupus familiaris, Microsome
[35] = Dissociation constant, pKa of the compound; format: physicochemical
[36] = biological target: Cytochrome P450 2C9 (Homo sapiens, UniProt P11712); assay: Inhibition of CYP2C9; format: ADME
Sequence of Cytochrome P450 2C9 (P11712 whole entry): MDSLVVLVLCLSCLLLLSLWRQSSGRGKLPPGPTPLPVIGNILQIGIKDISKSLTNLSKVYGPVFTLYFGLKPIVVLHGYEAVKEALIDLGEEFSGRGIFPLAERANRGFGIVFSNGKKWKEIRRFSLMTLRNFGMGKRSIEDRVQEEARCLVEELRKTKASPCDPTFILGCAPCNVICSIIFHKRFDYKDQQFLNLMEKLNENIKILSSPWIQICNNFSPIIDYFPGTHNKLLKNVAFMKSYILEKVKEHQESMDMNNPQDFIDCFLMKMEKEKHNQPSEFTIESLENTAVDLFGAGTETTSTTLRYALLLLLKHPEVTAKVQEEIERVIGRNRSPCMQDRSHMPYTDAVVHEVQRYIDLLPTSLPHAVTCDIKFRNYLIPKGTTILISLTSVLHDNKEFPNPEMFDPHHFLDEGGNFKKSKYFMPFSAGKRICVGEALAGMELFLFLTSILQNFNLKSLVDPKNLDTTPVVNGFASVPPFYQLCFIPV

[37] = Drug excretion in rat urine at 2 mg/kg, iv; format: ADME, organism-based; set-up: dose 2 mg/kg, route intravenous; conditions: read-out: Drug excretion
[38] = Oral bioavailability in dog at 5 mg/kg; format: ADME, organism-based, Canis lupus familiaris; conditions: in vivo
[39] = Drug excretion in rat bile at 2 mg/kg, iv; format: ADME, organism-based; set-up: dose 2 mg/kg, route intravenous; conditions: read-out: Drug excretion
[40] = Fraction absorbed in dog at 5 mg/kg, po; format: ADME, organism-based, Canis lupus familiaris; set-up: dose 5 mg/kg, route oral; conditions: in vivo
[41] = Plasma clearance in dog; format: ADME, organism-based, Canis lupus familiaris
[42] = Oral bioavailability in rat at 5 mg/kg dosed in 0.5% methylcellulose in water; format: ADME, organism-based; conditions: in vivo
Summary of the method: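 Oral dosing at 5 mg/kg, formulated in 0.5% methylcellulose in water.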

With CN1CC[C@@H](NC(=O)Nc2ccc(C#N)cc2)C[C@@H]1c1nc2ccccc2[nH]1.Cl.O as the compound, how does the solubility [1] read?
Its solubility is 1150 µg/mL.

And the solubility [2]?
Its solubility is greater than 69000 µg/mL.

And the solubility [3]?
The solubility was 20 µg/mL.

Which Ratio IC50 [4] does the source give for CN1CC[C@@H](NC(=O)Nc2ccc(C#N)cc2)C[C@@H]1c1nc2ccccc2[nH]1 here?
The Ratio IC50 was greater than 50.

What does the source list for CN1CC[C@@H](NC(=O)Nc2ccc(C(F)(F)F)cc2)C[C@@H]1c1nc2ccccc2[nH]1?
Ratio IC50 [4]: > 50; IC50 [5]: 5 nM

For CN1CC[C@@H](NC(=O)Nc2ccc(Cl)cc2)C[C@@H]1c1nc2ccccc2[nH]1, which Ratio IC50 [4] is on record?
The Ratio IC50 was greater than 50.

And the IC50 [5]?
The IC50 was 20 nM.

Which Ratio IC50 [4] does the source give for CN1CC[C@@H](NC(=O)Nc2cccnc2)C[C@@H]1c1nc2ccccc2[nH]1 here?
Its Ratio IC50 is greater than 50.

And the IC50 [5]?
Its IC50 is 191 nM.

With O=C(Nc1cccc(-c2nc3ccccc3[nH]2)c1)c1ccc2c(c1)OCCO2 as the compound, how does the fraction unbound [6] read?
Its fraction unbound is less than 0.01.

And the fraction unbound [7]?
Its fraction unbound is less than 0.01.

And the IC50 [5]?
The IC50 was 5 nM.

And the fraction unbound [8]?
Its fraction unbound is less than 0.01.

And the CL free [9]?
The CL free was 0.314 mL/min/kg.

And the solubility [3]?
Its solubility is 0.1 µg/mL (≈ 0.269 µM).

What about the clearance [10] of the same compound?
The clearance was 25 mL/min/kg.

What does the source list for COc1ccc(NC(=O)N[C@@H]2CCN(C)[C@@H](c3nc4ccccc4[nH]3)C2)cc1?
Ratio IC50 [4]: > 50; IC50 [5]: 35 nM

For CN1CC[C@@H](NC(=O)Nc2ccccc2)C[C@@H]1c1nc2ccccc2[nH]1, which Ratio IC50 [4] is on record?
The Ratio IC50 was greater than 50.

And the IC50 [5]?
The IC50 was 103 nM.

What does the source list for CN1CC[C@@H](NC(=O)Nc2ccc(C#N)cc2)C[C@@H]1c1nc2ccccc2[nH]1 [GLASDEGIB]?
Papp B→A [11]: 15.6 ×10⁻⁶ cm/s; fraction unbound [12]: 0.54; IC50 [13]: > 30000 nM; fraction unbound [6]: 0.091; Activity [14]: Non-toxic; half-life [15]: 2.9 h; fraction unbound [7]: 0.141; fraction unbound [16]: 0.57; Activity [17]: Non-toxic; IC50 [18]: > 30000 nM; logD [19]: 2.48; IC50 [5]: 5 nM; Papp A→B [20]: 5.98 ×10⁻⁶ cm/s; bioavailability [21]: 33%; clearance [22]: 3.9 mL/min/kg; half-life [23]: 1.4 h; fraction unbound [24]: 0.61; fraction unbound [8]: 0.109; IC50 [25]: > 30000 nM; clearance [26]: 31 mL/min/kg; CLint scaled [27]: 67 mL/min/kg; CLint scaled [28]: 6.3 mL/min/kg; Vd [29]: 4.8 L/kg; IC50 [30]: > 30000 nM; IC50 [31]: > 30000 nM; bioavailability [32]: 68%; Vd [33]: 4.3 L/kg; CLint scaled [34]: < 14 mL/min/kg; pKa [35]: 6; IC50 [36]: > 30000 nM

With CN1CC[C@@H](NC(=O)c2ccc3c(c2)OCCO3)C[C@@H]1c1nc2ccccc2[nH]1 as the compound, how does the dose excreted [37] read?
The dose excreted was less than 5%.

What about the bioavailability [38] of the same compound?
The bioavailability was 33%.

And the dose excreted [39]?
Its dose excreted is less than 5%.

What about the Fa [40] of the same compound?
The Fa was greater than 50%.

What about the Ratio IC50 [4] of the same compound?
The Ratio IC50 was 9.

And the clearance [41]?
The clearance was 18 mL/min/kg.

And the IC50 [5]?
The IC50 was 43 nM.

What about the clearance [10] of the same compound?
The clearance was greater than 70 mL/min/kg.

Which Ratio IC50 [4] does the source give for CN1CC[C@@H](NC(=O)Nc2ccc3c(c2)OCCO3)C[C@@H]1c1nc2ccccc2[nH]1 here?
The Ratio IC50 was greater than 50.

What about the IC50 [5] of the same compound?
Its IC50 is 45 nM.

Which Ratio IC50 [4] does the source give for CN1CC[C@@H](NC(=O)Nc2cccc(C#N)c2)C[C@@H]1c1nc2ccccc2[nH]1 here?
Its Ratio IC50 is greater than 50.

What about the IC50 [5] of the same compound?
The IC50 was 72 nM.

Which results are given for O=C(N[C@@H]1CCC[C@H](c2nc3ccccc3[nH]2)C1)c1ccc2c(c1)OCCO2?
Papp B→A [11]: 65 ×10⁻⁶ cm/s; Ratio IC50 [4]: 18; bioavailability [42]: 4%; IC50 [5]: 88 nM; Papp A→B [20]: 85 ×10⁻⁶ cm/s; solubility [3]: 37 µg/mL (≈ 98 µM); clearance [10]: 33 mL/min/kg
